Test results reported in publication PMC7317421 (Clinical Pharmacology in Drug Development, 2020).
Where two headings read alike, the source gives them in different places.

How the values were obtained:
[1] = humans; cited from earlier work
[2] = Plasma pharmacokinetics, single ascending oral doses after overnight fast; type: in vivo, human; details: fasted, Part 1; for AUC0‐∞ / Cmax: arithmetic mean (SD); for t½: mean ± SD
Summary of the method: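 Randomized, double‑blind, placebo‑controlled interleaving crossover in 2 cohorts of 8. Each cohort received 4 ascending single doses, ≥10 days apart, taken with water after a ≥10‑h overnight fast. Blood sampled up to 72 h postdose. Plasma was extracted by protein precipitation with a stable‑isotope internal standard and measured by LC‑MS/MS with calibration 2.00–1000 ng/mL (LLOQ 2.00 ng/mL). Noncompartmental parameters were summarized descriptively by dose.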

[3] = type: in vivo, human; details: for AUCtau / Cmax: mean (SD)
[4] = type: in vivo, human; details: for Median Tmax (range) / Cmax / t½: 100 mg single oral dose, Part 3; for Cmax: arithmetic mean (SD); for t½: mean ± SD
hepatic DNL = test: Fructose-stimulated hepatic DNL inhibition; type: in vivo, human
Summary of the method: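 Part 2, with baseline on day −6 and repeat on day 14 of dosing. On the evening/night before each challenge, subjects drank 4 doses of 70% D2O (60 mL each). Oral fructose 0.25 g/kg was then given every 30 min from 0 to 9.5 h, with dosing at 0 h. Body‑water deuterium was measured. Triglyceride‑palmitate was isolated from plasma by Folch extraction and TLC, and its methyl ester analysed by GC‑pyrolysis isotope‑ratio MS. Basal‑adjusted % newly made palmitate and AUEC10 were calculated.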

[5] = Safety and tolerability: adverse events, vital signs, ECG; type: in vivo, human
Summary of the method: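 Observed and self‑reported AEs, clinically significant physical‑exam changes and abnormal laboratory results were recorded. Vital signs and 12‑lead ECGs were monitored throughout. In Part 2, AEs were tallied separately for drug alone (days 1‑13) and for the periods with fructose/D2O. The safety set was everyone receiving ≥1 dose of study drug or fructose/D2O. Data were reviewed on an ongoing basis and summarized descriptively.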

[6] = Fasting and postprandial serum triglycerides and fasting lipids; type: in vivo, human
Summary of the method: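 Part 2, randomized 4:1 to drug or placebo with food, once daily or every 12 hours on days 1‑14. Fasting lipids were sampled after overnight fasts over 16 days. Total cholesterol, direct LDL and HDL were run on an automated chemistry analyzer. Postprandial triglycerides: 12 serial samples over 24 h on days 0 and 12. AUEC by trapezoid rule, averaged as AUEC24/24 when first, last and ≥75% of samples were available. Baseline was the mean of 0‑h values on days 0‑1.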

[7] = Platelet count and mean platelet volume; type: in vivo, human
[8] = rats; cited from earlier work
[9] = monkeys; cited from earlier work
[10] = 100 mg single dose, high‐fat meal vs fasted
[11] = 100 mg every 12 hours, same withdrawn subject

In the case of `Cc1nc2ccc(C(=O)N3CCC4(CC3)CC(=O)c3c(cnn3C(C)C)C4)cc2[nH]1` [PF‐05175157], the platelet count [1] is given as “decreased platelet count”.

With `COc1cc(C(=O)N2CCC3(CC2)CC(=O)c2c(cnn2C(C)C)C3)cc(-c2ccc(C(=O)O)cc2)n1` [PF‐05221304] the “Median Tmax (range)” value ([2]; 1 mg single oral dose) was 2.0 (1.0‐3.0) h, the “AUC0‐∞” value ([2]; 1 mg single oral dose) was 670.5 (182.2) ng·h/mL and the Cmax ([2]; 1 mg single oral dose) was 48.3 (8.2) ng/mL. For the same molecule, the t½ ([2]; 1 mg single oral dose) was 13.6 ± 3.4 h, the “Median Tmax (range)” value ([2]; 3 mg single oral dose) was 2.5 (1.1‐4.0) h and the “AUC0‐∞” value ([2]; 3 mg single oral dose) was 2508 (476.0) ng·h/mL. For the same molecule, the Cmax ([2]; 3 mg single oral dose) was 177.0 (46.3) ng/mL, the t½ ([2]; 3 mg single oral dose) was 13.5 ± 3.5 h and the “Median Tmax (range)” value ([2]; 10 mg single oral dose) was 3.0 (1.0‐5.0) h. The “AUC0‐∞” value ([2]; 10 mg single oral dose) was 8603 (1603.8) ng·h/mL, the Cmax ([2]; 10 mg single oral dose) was 608.5 (134.0) ng/mL and the t½ ([2]; 10 mg single oral dose) was 18.3 ± 2.3 h. The “Median Tmax (range)” value ([2]; 30 mg single oral dose) was 2.0 (0.5‐4.0) h, the Cmax ([2]; 30 mg single oral dose) was 2008 (421.7) ng/mL and the t½ ([2]; 30 mg single oral dose) was 17.6 ± 2.6 h. For the same molecule, the “Median Tmax (range)” value ([2]; 100 mg single oral dose) was 2.0 (1.0‐4.0) h, the Cmax ([2]; 100 mg single oral dose) was 7435 (1904.5) ng/mL and the t½ ([2]; 100 mg single oral dose) was 16.0 ± 3.6 h. For the same molecule, the “Median Tmax (range)” value ([2]; 200 mg single oral dose) was 2.0 (0.5‐4.0) h, the t½ ([2]; 200 mg single oral dose) was 15.3 ± 3.4 h and the “Median Tmax (range)” value ([2]; 240 mg single oral dose) was 1.5 (1.0‐4.0) h. For the same molecule, the t½ ([2]; 240 mg single oral dose) was 15.2 ± 2.8 h, the “Median Tmax (range)” value ([3]; Day 1, 1 mg every 12 hours) was 3.0 (3.0‐5.0) h and the AUCtau ([3]; Day 1, 1 mg every 12 hours) was 384.5 (71.1) ng·h/mL. The Cmax ([3]; Day 1, 1 mg every 12 hours) was 54.4 (9.0) ng/mL, the “Median Tmax (range)” value ([3]; Day 1, 3 mg every 12 hours) was 5.0 (2.0‐6.0) h and the AUCtau ([3]; Day 1, 3 mg every 12 hours) was 1038 (131.4) ng·h/mL. For the same molecule, the Cmax ([3]; Day 1, 3 mg every 12 hours) was 142.7 (21.2) ng/mL, the “Median Tmax (range)” value ([3]; Day 1, 10 mg every 12 hours) was 3.5 (1.0‐5.0) h and the AUCtau ([3]; Day 1, 10 mg every 12 hours) was 3811 (767.3) ng·h/mL. The Cmax ([3]; Day 1, 10 mg every 12 hours) was 584.6 (91.2) ng/mL, the “Median Tmax (range)” value ([3]; Day 1, 30 mg every 12 hours) was 5.0 (3.0‐5.0) h and the Cmax ([3]; Day 1, 30 mg every 12 hours) was 1689 (256.7) ng/mL. For the same molecule, the “Median Tmax (range)” value ([3]; Day 1, 40 mg once daily) was 4.0 (2.0‐8.0) h, the Cmax ([3]; Day 1, 40 mg once daily) was 1986 (591.8) ng/mL and the “Median Tmax (range)” value ([3]; Day 1, 100 mg every 12 hours) was 3.5 (0.5‐5.0) h. For the same molecule, the Cmax ([3]; Day 1, 100 mg every 12 hours) was 6831 (1388.6) ng/mL, the “Median Tmax (range)” value ([3]; Day 1, 100 mg once daily) was 4.0 (2.0‐6.0) h and the Cmax ([3]; Day 1, 100 mg once daily) was 5965 (1252.2) ng/mL. The “Median Tmax (range)” value ([3]; Day 7, 1 mg every 12 hours) was 3.0 (2.0‐5.0) h, the AUCtau ([3]; Day 7, 1 mg every 12 hours) was 760.4 (202.4) ng·h/mL and the Cmax ([3]; Day 7, 1 mg every 12 hours) was 91.4 (19.3) ng/mL. The “Median Tmax (range)” value ([3]; Day 7, 3 mg every 12 hours) was 5.0 (3.0‐5.1) h, the AUCtau ([3]; Day 7, 3 mg every 12 hours) was 2264 (484.8) ng·h/mL and the Cmax ([3]; Day 7, 3 mg every 12 hours) was 283.1 (49.1) ng/mL. The “Median Tmax (range)” value ([3]; Day 7, 10 mg every 12 hours) was 5.0 (5.0‐6.0) h, the AUCtau ([3]; Day 7, 10 mg every 12 hours) was 8334 (2131.6) ng·h/mL and the Cmax ([3]; Day 7, 10 mg every 12 hours) was 1009 (215.9) ng/mL. For the same molecule, the “Median Tmax (range)” value ([3]; Day 7, 30 mg every 12 hours) was 5.0 (3.0‐6.0) h, the Cmax ([3]; Day 7, 30 mg every 12 hours) was 3229 (741.0) ng/mL and the “Median Tmax (range)” value ([3]; Day 7, 40 mg once daily) was 4.0 (3.0‐6.0) h. The Cmax ([3]; Day 7, 40 mg once daily) was 2654 (674.6) ng/mL, the “Median Tmax (range)” value ([3]; Day 7, 100 mg every 12 hours) was 3.5 (3.0‐5.0) h and the “Median Tmax (range)” value ([3]; Day 7, 100 mg once daily) was 4.0 (2.0‐6.0) h. For the same molecule, the Cmax ([3]; Day 7, 100 mg once daily) was 7894 (1117.5) ng/mL, the “excreted in urine as unchanged drug over the dosing interval (Aeτ)” value ([3]; day 7, Part 2) was “Less than 1%” and the “accumulation for AUCtau” value ([3]; every‐12‐hour dosing) was “approximately 2 fold”. For the same molecule, the “median Tmax” value ([3]; multiple oral doses 1‐100 mg every 12 hours and 40‐100 mg once daily with food) was 3 to 5 h, the “accumulation for AUCtau” value ([3]; once‐daily dosing) was “approximately 1.5 fold” and the “steady state achieved (trough concentrations)” value ([3]; repeated dosing, Part 2) was ≤ 7 days. The “Geometric mean AUC0‐∞” value ([4]; 100 mg single dose, fasted) was 79 320 ng·h/mL, the “geometric mean Cmax” value ([4]; 100 mg single dose, fasted, CV% 25%) was 7479 ng/mL and the “Geometric mean AUC0‐∞” value ([4]; 100 mg single dose, fed) was 72 360 ng·h/mL. For the same molecule, the “geometric mean Cmax” value ([4]; 100 mg single dose, fed, CV% 41%) was 5592 ng/mL, the “decrease of AUC0‐∞ with food” value [4, 10] was ~9% and the “plasma Cmax reduction with food” value [4, 10] was 25%. The “Median Tmax (range)” value ([4]; fasted state) was 2.5 (1.0‐3.0) h, the Cmax ([4]; fasted state) was 7671 (1699.8) ng/mL and the t½ ([4]; fasted state) was 12.3 ± 2.0 h. The “Median Tmax (range)” value ([4]; fed state) was 5.0 (2.0‐8.0) h, the Cmax ([4]; fed state) was 5947 (1982.1) ng/mL and the t½ ([4]; fed state) was 13.2 ± 3.5 h. The “Adjusted % inhibition of newly made triglyceride‐palmitate (DNL), AUEC10” value (hepatic DNL; 10 mg Q12H, day 14 vs baseline (day −6)) was 80.0%, the “hepatic DNL inhibition over a 10‐hour period postdose” value (hepatic DNL; doses <40 mg/day) was ≤ 80% and the “inhibition of DNL (AUEC of newly made triglyceride‐palmitate), near‐maximal” value (hepatic DNL; doses ≥40 mg/day, 14 days) was > 90%. The “subjects with AEs” value ([5]; Part 1 (single doses, PF‐05221304 or placebo periods)) was 5 subjects, the “subjects with AEs” value ([5]; Part 3 (100 mg single dose fed/fasted)) was 3 subjects and the “vital signs or cardiac conduction intervals (12‐lead ECG)” value ([5]; all parts) was “no clinically significant changes”. The tolerability ([5]; single 1‐240 mg, repeated 2‐200 mg daily) was “well tolerated at all doses”, the maximum tolerated dose ([5]; up to 240 mg single, 200 mg/day repeated) was “not identified” and the “elevated fasting serum triglyceride levels (1 subject)” value [6, 11] was 2.1 fold. For the same molecule, the “elevated postprandial serum triglyceride levels (1 subject)” value [6, 11] was 2.6 fold, the “fasting and postprandial serum triglyceride levels” value ([6]; repeated daily doses ≥40 mg/day) was “increased” and the “maximum decline from day 0 in platelet count (1 subject, moderate AE)” value ([7]; 100 mg every 12 hours, day 13 + 24 hours, one person) was 53 000 /µL. For the same molecule, the platelet volume ([7]; doses ≥20 mg/day administered every 12 hours) was “increases in platelet volume”, the platelet count ([7]; repeated doses ≤40 mg/day) was “No change in platelet count” and the platelet count ([7]; repeated dosing ≥60 mg/day) was “gradual decline in platelet count from day 7 onward”. For the same molecule, the “lowest platelet count observed” value ([7]; repeated dosing, Part 2) was ≥ 100 000 /µL, the platelet count ([7]; single doses, 1‐ to 240‐mg dose range) was “did not change” and the asymmetric hepatic distribution [8] was ≥ 100 fold. For the same molecule, the asymmetric hepatic distribution [9] was ≥ 100 fold.
